A word on the IC50: it is the concentration that gives 50% inhibition.

We go through two molecules from ChEMBL document CHEMBL4732146, “Nitric oxide-donating and reactive oxygen species-responsive prochelators based on 8-hydroxyquinoline as anticancer agents” (Eur J Med Chem, 2021).

The structures appear in SMILES notation. Active and inactive are the calls of the source. The calls are words filed in the database; no cut-off is given here.

A short description of data set [1]: Drug metabolism in human SW1990 cells assessed as nitric oxide release at 12 uM measured after 24 hrs by DAF-FM DA probe based flow cytometry. It is filed as ADME, cell-based. Particulars: sw1990, 24 h. The method, boiled down: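 SW1990 cells at 80% confluence loaded with 5 µM DAF-FM DA for 20 min at 37 °C, rinsed, then incubated with compound. Optional 1 h pretreatment with 50 µM carboxyl-PTIO before 12 µM treatment. Fluorescence read by flow cytometry (ex 495 / em 515 nm). Mean ± SD, n = 3.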
On the technique in general: A flow cytometer gives signals particle by particle.

For data set [2], the system named is SW1990. The data set can be described thus: Cytotoxicity against human SW1990 cells assessed as reduction in cell viability at 10 to 20 uM measured after 48 hrs by MTT assay. It is filed as functional, cell-based. Particulars: dose 10-20 µM. The method, boiled down:
(§1)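 MTT assay with 48 h compound exposure at 10 or 20 µM. Cells seeded 6 × 10⁴ per well and grown 24 h beforehand. MTT 4 h, DMSO solubilisation, A490 read. Percent cell death given as mean ± SD, n = 3.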

Data set [3] relates to SW1990. The data set can be described thus: Induction of apoptosis in human SW1990 cells at 12 uM measured after 24 hrs by Annexin V-FITC/propidium iodide staining based flow cytometry. It counts as functional, cell-based. The essentials: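 SW1990 cells seeded 5 × 10⁵ per well and grown 24 h, then treated 24 h at 8 or 12 µM. Optional 1 h pretreatment with 20 mM NAC or 50 µM carboxyl-PTIO before 12 µM treatment. Cells stained with annexin V-FITC 15 min and PI 5 min at room temperature in the dark, then analysed by flow cytometry. Mean ± SD, n = 3.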

Data set [4] is described as follows: Metal chelating activity assessed as compound-Cu2+ complex formation measured after 40 mins by calcein dye based fluorescence assay. As to conditions: dose 10-50 µM. The essentials:
(§2)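 Calcein (10 µM) in 50 mM HEPES was quenched by 10 µM CuCl₂ (or FeCl₃ for the Fe³⁺ arm). Chelator was added from DMSO stock to a final 10 or 50 µM and incubated 40 min at room temperature. Recovery rate was calculated from fluorescence (λex 485 / λem 520 nm); n = 3.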

Data set [5] can be described thus: Metal chelating activity assessed as compound-Fe3+ complex formation measured after 40 mins by calcein dye based fluorescence assay. As to conditions: dose 10-50 µM. The essentials: as §2
Data set [6] can be described thus: Drug metabolism in human PANC-1 cells assessed as nitric oxide release at 10 uM measured after 8 hrs by Griess assay. It counts as ADME, cell-based. Particulars: panc-1, 8 h. The essentials: (§3)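 Cells exposed 8 h to 10 µM compound. Nitrite measured by Griess reagent kit at 540 nm against a NaNO₂ calibration curve. Mean ± SD, n = 3.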
Data set [7] in a line: Drug metabolism in human SW1990 cells assessed as nitric oxide release at 10 uM measured after 8 hrs by Griess assay. It is filed as ADME, cell-based. As to conditions: sw1990, 8 h. The method, boiled down:
as §3
For orientation: Nitrite, measured by Griess reagent, commonly stands in for NO production.

Data set [8] concerns A549. Kind of data set: Cytotoxicity against human A549 cells assessed as reduction in cell viability at 10 to 20 uM measured after 48 hrs by MTT assay. It is filed as functional, cell-based. As to conditions: dose 10-20 µM.
Data set [9] has as its system HeLa. Kind of data set: Cytotoxicity against human HeLa cells assessed as reduction in cell viability at 10 to 20 uM measured after 48 hrs by MTT assay. It counts as functional, cell-based. Particulars: dose 10-20 µM. On the technique in general: Formazan colour is commonly taken as a measure of viable cells.
Data set [10] concerns HepG2. Kind of data set: Cytotoxicity against human HepG2 cells assessed as reduction in cell viability at 10 to 20 uM measured after 48 hrs by MTT assay. It counts as functional, cell-based. Particulars: dose 10-20 µM. The method, boiled down: as §1
The subject of data set [11] is MCF7. Kind of data set: Cytotoxicity against human MCF7 cells assessed as reduction in cell viability at 10 to 20 uM measured after 48 hrs by MTT assay. It counts as functional, cell-based. As to conditions: dose 10-20 µM. The essentials: as §1
The test system of data set [12] is PANC-1. The data set can be described thus: Cytotoxicity against human PANC-1 cells assessed as reduction in cell viability at 10 uM measured after 48 hrs by MTT assay. It is filed as functional, cell-based. The method, boiled down: as §1
The subject of data set [13] is PANC-1. The data set can be described thus: Cytotoxicity against human PANC-1 cells assessed as reduction in cell viability at 20 uM measured after 48 hrs by MTT assay relative to control. It is filed as functional. The method, boiled down: as §1
The test system of data set [14] is A549. Kind of data set: Cytotoxicity against human A549 cells assessed as reduction in cell viability measured after 48 hrs by MTT assay. It is filed as functional, cell-based. Particulars: A549, 48 h.
Data set [15] deals with HeLa. The data set can be described thus: Cytotoxicity against human HeLa cells assessed as reduction in cell viability measured after 48 hrs by MTT assay. It is filed as functional, cell-based.
Data set [16] deals with HepG2. The data set can be described thus: Cytotoxicity against human HepG2 cells assessed as reduction in cell viability measured after 48 hrs by MTT assay. It is filed as functional, cell-based. Particulars: HepG2, 48 h. The essentials: (§4)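 Cells seeded 6 × 10⁴ per well, cultured 24 h at 37 °C under 5% CO₂, then exposed to compound for 48 h, with or without 50 µM CuCl₂ or FeCl₃ co-incubation. MTT added for 4 h at 37 °C, formazan dissolved in DMSO, A490 read. IC50 reported as mean (SD), n = 3.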

The subject of data set [17] is MCF7. The data set can be described thus: Cytotoxicity against human MCF7 cells assessed as reduction in cell viability measured after 48 hrs by MTT assay. As to conditions: MCF7, 48 h. It is filed as functional, cell-based. The method, boiled down: as §4
Data set [18] deals with PANC-1. Kind of data set: Cytotoxicity against human PANC-1 cells assessed as reduction in cell viability measured after 48 hrs by MTT assay. As to conditions: PANC-1, 48 h. It counts as functional, cell-based. The essentials:
as §4

For data set [19], the system named is HCT-116. Kind of data set: Cytotoxicity against human HCT-116 cells assessed as reduction in cell viability measured after 48 hrs by MTT assay. Particulars: HCT-116, 48 h. It is filed as functional, cell-based. The method, boiled down: as §4
For data set [20], the system named is PC-3. The data set can be described thus: Cytotoxicity against human PC-3 cells assessed as reduction in cell viability measured after 48 hrs by MTT assay. It counts as functional, cell-based. Particulars: PC-3, 48 h. The method, boiled down: as §4
The subject of data set [21] is SW1990. The data set can be described thus: Cytotoxicity against human SW1990 cells assessed as reduction in cell viability measured after 48 hrs by MTT assay. It is filed as functional, cell-based. Particulars: SW1990, 48 h. The method, boiled down:
as §4

The test system of data set [22] is A549. Kind of data set: Cytotoxicity against human A549 cells assessed as reduction in cell viability measured after 48 hrs in presence of CuCl2 by MTT assay. It counts as functional, cell-based. Particulars: A549, 48 h.
Data set [23] concerns HeLa. Kind of data set: Cytotoxicity against human HeLa cells assessed as reduction in cell viability measured after 48 hrs in presence of CuCl2 by MTT assay. It is filed as functional, cell-based.
In data set [24] the test system is HepG2. Kind of data set: Cytotoxicity against human HepG2 cells assessed as reduction in cell viability measured after 48 hrs in presence of CuCl2 by MTT assay. It counts as functional, cell-based. Particulars: HepG2, 48 h. The method, boiled down:
as §4

Data set [25] concerns MCF7. The data set can be described thus: Cytotoxicity against human MCF7 cells assessed as reduction in cell viability measured after 48 hrs in presence of CuCl2 by MTT assay. Particulars: MCF7, 48 h. It counts as functional, cell-based. The essentials:
as §4

Data set [26] has as its system PANC-1. Kind of data set: Cytotoxicity against human PANC-1 cells assessed as reduction in cell viability measured after 48 hrs in presence of CuCl2 by MTT assay. It counts as functional, cell-based. As to conditions: PANC-1, 48 h. The method, boiled down:
as §4

Data set [27] has as its system HCT-116. Kind of data set: Cytotoxicity against human HCT-116 cells assessed as reduction in cell viability measured after 48 hrs in presence of CuCl2 by MTT assay. It counts as functional, cell-based. Particulars: HCT-116, 48 h. The essentials: as §4
Data set [28] has as its system PC-3. Kind of data set: Cytotoxicity against human PC-3 cells assessed as reduction in cell viability measured after 48 hrs in presence of CuCl2 by MTT assay. Particulars: PC-3, 48 h. It counts as functional, cell-based. The method, boiled down:
as §4

Data set [29] concerns SW1990. Kind of data set: Cytotoxicity against human SW1990 cells assessed as reduction in cell viability measured after 48 hrs in presence of CuCl2 by MTT assay. Particulars: SW1990, 48 h. It is filed as functional, cell-based. The method, boiled down: as §4
Data set [30] relates to A549. The data set can be described thus: Cytotoxicity against human A549 cells assessed as reduction in cell viability measured after 48 hrs in presence of FeCl3 by MTT assay. Particulars: A549, 48 h. It counts as functional, cell-based.
The test system of data set [31] is HeLa. Kind of data set: Cytotoxicity against human HeLa cells assessed as reduction in cell viability measured after 48 hrs in presence of FeCl3 by MTT assay. It counts as functional, cell-based.
The test system of data set [32] is HepG2. The data set can be described thus: Cytotoxicity against human HepG2 cells assessed as reduction in cell viability measured after 48 hrs in presence of FeCl3 by MTT assay. It is filed as functional, cell-based. As to conditions: HepG2, 48 h. The essentials: as §4
The subject of data set [33] is MCF7. The data set can be described thus: Cytotoxicity against human MCF7 cells assessed as reduction in cell viability measured after 48 hrs in presence of FeCl3 by MTT assay. It is filed as functional, cell-based. As to conditions: MCF7, 48 h. The method, boiled down:
as §4

The test system of data set [34] is PANC-1. Kind of data set: Cytotoxicity against human PANC-1 cells assessed as reduction in cell viability measured after 48 hrs in presence of FeCl3 by MTT assay. It is filed as functional, cell-based. Particulars: PANC-1, 48 h. The method, boiled down:
as §4

The test system of data set [35] is HCT-116. The data set can be described thus: Cytotoxicity against human HCT-116 cells assessed as reduction in cell viability measured after 48 hrs in presence of FeCl3 by MTT assay. It is filed as functional, cell-based. As to conditions: HCT-116, 48 h. The essentials:
as §4

For data set [36], the system named is PC-3. The data set can be described thus: Cytotoxicity against human PC-3 cells assessed as reduction in cell viability measured after 48 hrs in presence of FeCl3 by MTT assay. It is filed as functional, cell-based. As to conditions: PC-3, 48 h. The essentials: as §4
Data set [37] deals with SW1990. Kind of data set: Cytotoxicity against human SW1990 cells assessed as reduction in cell viability measured after 48 hrs in presence of FeCl3 by MTT assay. It is filed as functional, cell-based. As to conditions: SW1990, 48 h. The method, boiled down: as §4
Data set [38] in a line: Cytotoxicity against human H6C7 cells assessed as reduction in cell viability measured after 48 hrs by MTT assay. It counts as cell-based. Particulars: H6C7, 48 h. The essentials: as §4
Data set [39] can be described thus: Cytotoxicity against human RWPE2 cells assessed as reduction in cell viability measured after 48 hrs by MTT assay. Particulars: RWPE2, 48 h. It is filed as cell-based. The essentials: as §4

In the case of `O=C(NCCCOc1nonc1S(=O)(=O)c1ccccc1)c1ccc2cccc(OCc3ccc(B(O)O)cc3)c2n1`, in data set [1], the Drug metabolism entry is on record as “Metabolite_Notdetected”. In [2], the result was inactive. Also, in data set [3], the outcome was Active.
For the molecule `O=C(c1ccc2cccc(O)c2n1)N1CCC(Oc2no[n+]([O-])c2S(=O)(=O)c2ccccc2)CC1`, the Activity result in data set [4] was “Dose-dependent effect”; in [5], “Dose-dependent effect”; in [13] it was 82.3%. Moreover, the Drug metabolism entry in data set [6] and in data set [7] was “Metabolite_Detected” throughout. Moreover, the outcome in [8], in data set [9], in data set [10], in data set [11] and in data set [12] was Active. Also, the IC50 came out at 7.8 µM in data set [14]; 33.9 µM in [15]; 14.6 µM in data set [16]; 15.4 µM in data set [17]; 9.05 µM in data set [18]; 11.2 µM in [19]. The 50% inhibitory concentration (IC50) in data set [20] stood at 10.4 µM; in data set [21] it was 6.59 µM; in data set [22], 2.16 µM; in [23], 9.77 µM; in data set [24] it was 4.05 µM; in data set [25], 3.07 µM. The IC50 in [26] worked out at 1.32 µM; in data set [27] it was 3.29 µM; in data set [28] it was 5.02 µM; in [29] it was 0.79 µM; in data set [30], 12.4 µM; in data set [31], 37.9 µM. The IC50 in [32] amounted to 19.9 µM; in [33], 17 µM; in [34] it was 14.8 µM; in data set [35], 17.2 µM; in data set [36] it was 14.6 µM; in [37], 10.6 µM. The results for the IC50 in data set [38] and in data set [39] were 13.2 µM and 7.04 µM, respectively.
